# Data as given in ChEMBL document CHEMBL2040780, “Antiarrhythmic properties of phenylpiperazine derivatives of phenytoin with α₁-adrenoceptor affinities” (Bioorg Med Chem, 2012).
# The source made the active and inactive calls.
# Tests used:
# [1] = biological target: T1, Adrenergic receptor alpha-1 (Rattus norvegicus, UniProt P15823+P23944+P43140); experiment: Displacement of [3H]prazosin from alpha1 adrenoceptor in rat cerebral cortex after 30 mins by microbeta scintillation counting; assay type: tissue-based
# T1 sequence (P15823 whole entry): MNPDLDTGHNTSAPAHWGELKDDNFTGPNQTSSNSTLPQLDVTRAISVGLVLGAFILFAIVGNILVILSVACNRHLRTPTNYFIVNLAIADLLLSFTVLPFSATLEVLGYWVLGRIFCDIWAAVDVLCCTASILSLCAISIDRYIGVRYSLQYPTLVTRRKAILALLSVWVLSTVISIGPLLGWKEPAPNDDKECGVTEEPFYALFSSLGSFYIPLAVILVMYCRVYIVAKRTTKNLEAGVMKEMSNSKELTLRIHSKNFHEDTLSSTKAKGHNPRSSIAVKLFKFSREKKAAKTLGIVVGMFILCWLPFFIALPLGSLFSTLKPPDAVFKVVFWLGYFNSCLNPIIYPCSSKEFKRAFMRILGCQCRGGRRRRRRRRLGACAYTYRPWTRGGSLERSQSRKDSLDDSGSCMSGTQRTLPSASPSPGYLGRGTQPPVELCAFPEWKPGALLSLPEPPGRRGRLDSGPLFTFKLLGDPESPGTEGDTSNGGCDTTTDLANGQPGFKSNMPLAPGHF
# T1 sequence (P23944 whole entry): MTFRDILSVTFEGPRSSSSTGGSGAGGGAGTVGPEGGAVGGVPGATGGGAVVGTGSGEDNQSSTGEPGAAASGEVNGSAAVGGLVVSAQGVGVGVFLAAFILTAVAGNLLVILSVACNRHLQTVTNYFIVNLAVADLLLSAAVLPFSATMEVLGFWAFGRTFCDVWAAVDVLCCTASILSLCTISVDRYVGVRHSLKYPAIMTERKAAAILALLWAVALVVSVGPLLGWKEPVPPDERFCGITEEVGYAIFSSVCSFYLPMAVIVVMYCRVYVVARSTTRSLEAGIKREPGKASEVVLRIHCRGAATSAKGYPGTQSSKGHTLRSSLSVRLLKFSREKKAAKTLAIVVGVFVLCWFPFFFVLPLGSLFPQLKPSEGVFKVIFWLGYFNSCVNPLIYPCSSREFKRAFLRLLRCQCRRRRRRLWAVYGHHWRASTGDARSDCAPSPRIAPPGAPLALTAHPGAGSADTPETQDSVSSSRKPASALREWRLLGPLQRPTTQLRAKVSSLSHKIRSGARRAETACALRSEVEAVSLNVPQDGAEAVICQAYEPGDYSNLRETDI
# T1 sequence (P43140 whole entry): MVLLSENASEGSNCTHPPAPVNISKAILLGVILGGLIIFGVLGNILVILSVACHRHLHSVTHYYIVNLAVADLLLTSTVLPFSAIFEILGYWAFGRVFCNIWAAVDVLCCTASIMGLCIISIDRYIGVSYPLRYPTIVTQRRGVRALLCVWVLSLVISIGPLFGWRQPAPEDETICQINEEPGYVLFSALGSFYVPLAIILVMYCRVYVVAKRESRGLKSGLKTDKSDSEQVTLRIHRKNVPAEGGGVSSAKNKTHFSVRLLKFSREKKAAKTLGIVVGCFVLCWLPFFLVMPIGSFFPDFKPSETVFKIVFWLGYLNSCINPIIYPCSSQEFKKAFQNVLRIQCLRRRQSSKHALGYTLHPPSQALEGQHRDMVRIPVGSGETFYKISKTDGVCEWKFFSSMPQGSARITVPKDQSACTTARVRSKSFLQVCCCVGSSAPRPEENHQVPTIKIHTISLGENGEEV
# Method in brief: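 Rat cerebral cortex homogenised in ice-cold 50 mM Tris-HCl (pH 7.6 at 25 °C), washed twice at 20000×g and resuspended at 10 mg wet weight/ml. Incubated with [3H]prazosin (19.5 Ci/mmol) and test compound for 30 min at 25 °C. Nonspecific binding defined with 10 µM phentolamine. GF/B filtration, scintillation counting, three-parameter logistic competition fit.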
# Rattus norvegicus [2] = experiment: Cardiotoxicity in Wistar rat assessed as effect on Q-T interval at 10 mg/kg, iv after 15 mins; assay type: toxicity, organism-based; parameters: dose 10 mg/kg, route intravenous; conditions: in vivo, 0.25 h
# Method in brief: (§1)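 Male Wistar rats (180–250 g), anaesthetised with thiopental 60 mg/kg ip. Standard lead II ECG recorded at 50 mm/s just before dosing and at 1, 5 and 15 min after. Heart rate and P–Q, Q–T and QRS intervals were read. n=6 per group, mean ± SEM, one-way ANOVA.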
# Rattus norvegicus [3] = experiment: Antiarrhythmic activity in iv dosed Wistar rat assessed as protection against barium chloride-induced extrasystoles administered 15 mins prior to barium chloride-challenge; assay type: functional
# Method in brief: (§2)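 Szekeres model in male Wistar rats. Activity is gradual disappearance of arrhythmia with restored sinus rhythm; protection against disturbances and death scored. Groups of 6 animals.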
# Rattus norvegicus [4] = experiment: Hypotensive activity in normotensive Wistar rat assessed as decrease in systolic blood pressure at 2.5 to 10 mg/kg, iv after 1 min measured up to 60 mins; assay type: organism-based, Artery; parameters: dose 2.5-10 mg/kg, route intravenous; conditions: in vivo
# Method in brief: (§3)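 Right carotid artery cannulated with heparin-saline-filled tubing for blood pressure recording. After 5 min stabilisation, compound injected iv into the caudal vein (2.5–10 mg/kg, 1 ml/kg). Systolic and diastolic pressure followed for 60 min. n=6 per group, mean ± SEM, one-way ANOVA.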
# Rattus norvegicus [5] = experiment: Cardiotoxicity in Wistar rat assessed as effect on QRS interval at 10 mg/kg, iv after 15 mins; assay type: toxicity, organism-based; parameters: dose 10 mg/kg, route intravenous; conditions: in vivo, 0.25 h; method in brief: as §1
# Rattus norvegicus [6] = experiment: Hypotensive activity in normotensive Wistar rat assessed as decrease in diastolic blood pressure at 2.5 to 10 mg/kg, iv after 1 min measured up to 60 mins; assay type: organism-based, Artery; parameters: dose 2.5-10 mg/kg, route intravenous; conditions: in vivo; method in brief: as §3
# Rattus norvegicus [7] = experiment: Antiarrhythmic activity in iv dosed barium chloride-induced Wistar rat arrhythmia model assessed as protection against mortality administered 15 mins prior to barium chloride-challenge; assay type: functional; conditions: Heart
# Method in brief: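 Male Wistar rats (180–250 g), groups of 6. Activity criterion: gradual disappearance of arrhythmia and restoration of sinus rhythm; protection against heart disturbances and death scored.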
# Rattus norvegicus [8] = experiment: Cardiotoxicity in Wistar rat assessed as effect on QRS interval at 10 mg/kg, iv after 5 mins; assay type: toxicity, organism-based; parameters: dose 10 mg/kg, route intravenous; conditions: in vivo; method in brief: as §1
# Rattus norvegicus [9] = experiment: Antiarrhythmic activity in Wistar rat assessed as protection against adrenaline-induced extrasystoles at 2.5 to 10 mg/kg, iv administered 15 mins prior to adrenaline-challenge; assay type: functional, organism-based; conditions: Heart
# Method in brief: (§4)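 Szekeres model in male Wistar rats anaesthetised with thiopental (60 mg/kg ip). Test compound given iv in water (2.5–10 mg/kg) 15 min before adrenaline 20 µg/kg iv. Scored for extrasystoles, bigeminy and mortality; activity means no premature beats and inhibited arrhythmia versus controls.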
# Rattus norvegicus [10] = experiment: Cardiotoxicity in Wistar rat assessed as effect on P-Q interval at 10 mg/kg, iv after 1 min; assay type: toxicity, organism-based; parameters: dose 10 mg/kg, route intravenous; conditions: in vivo; method in brief: as §1
# Rattus norvegicus [11] = experiment: Cardiotoxicity in Wistar rat assessed as effect on QRS interval at 10 mg/kg, iv after 1 min; assay type: toxicity, organism-based; parameters: dose 10 mg/kg, route intravenous; conditions: in vivo; method in brief: as §1
# Rattus norvegicus [12] = experiment: Antiarrhythmic activity in dosed Wistar rat assessed as protection against barium chloride-induced fibrillation administered 15 mins prior to barium chloride-challenge; assay type: functional; method in brief: as §2
# Rattus norvegicus [13] = experiment: Antiarrhythmic activity in Wistar rat assessed as protection against adrenaline-induced bigeminy at 2.5 to 10 mg/kg, iv administered 15 mins prior to adrenaline-challenge; assay type: functional, organism-based; conditions: Heart; method in brief: as §4
# Rattus norvegicus [14] = experiment: Hypotensive activity in normotensive Wistar rat assessed as decrease in systolic blood pressure at 2.5 to 10 mg/kg, iv at 1 min; assay type: organism-based, Artery; parameters: dose 2.5-10 mg/kg, route intravenous; conditions: in vivo; method in brief: as §3
# Rattus norvegicus [15] = experiment: Antiarrhythmic activity in Wistar rat assessed as effect on heart beat at 10 mg/kg, iv after 5 mins; assay type: functional; method in brief: as §1
# Rattus norvegicus [16] = experiment: Cardiotoxicity in Wistar rat assessed as effect on P-Q interval at 10 mg/kg, iv after 15 mins; assay type: toxicity, organism-based; parameters: dose 10 mg/kg, route intravenous; conditions: in vivo, 0.25 h; method in brief: as §1
# Rattus norvegicus [17] = experiment: Antiarrhythmic activity in iv dosed Wistar rat assessed as protection against adrenaline-induced arrhythmia administered 15 mins prior to adrenaline-challenge; assay type: functional; conditions: Heart; method in brief: as §4
# Rattus norvegicus [18] = experiment: Antiarrhythmic activity in Wistar rat assessed as effect on heart beat at 10 mg/kg, iv after 1 min; assay type: functional; method in brief: as §1
# Rattus norvegicus [19] = experiment: Cardiotoxicity in Wistar rat assessed as effect on P-Q interval at 10 mg/kg, iv after 5 mins; assay type: toxicity, organism-based; parameters: dose 10 mg/kg, route intravenous; conditions: in vivo; method in brief: as §1
# Rattus norvegicus [20] = experiment: Hypotensive activity in normotensive Wistar rat assessed as decrease in diastolic blood pressure at 2.5 to 10 mg/kg, iv at 1 min; assay type: organism-based, Artery; parameters: dose 2.5-10 mg/kg, route intravenous; conditions: in vivo; method in brief: as §3
# Rattus norvegicus [21] = experiment: Antiarrhythmic activity in Wistar rat assessed as effect on heart beat at 10 mg/kg, iv after 15 mins; assay type: functional; method in brief: as §1
# Rattus norvegicus [22] = experiment: Cardiotoxicity in Wistar rat assessed as effect on Q-T interval at 10 mg/kg, iv after 1 min; assay type: toxicity, organism-based; parameters: dose 10 mg/kg, route intravenous; conditions: in vivo; method in brief: as §1
# Rattus norvegicus [23] = experiment: Cardiotoxicity in Wistar rat assessed as effect on Q-T interval at 10 mg/kg, iv after 5 mins; assay type: toxicity, organism-based; parameters: dose 10 mg/kg, route intravenous; conditions: in vivo; method in brief: as §1
Structure (SMILES),Ki [1] [µM],pKi [1],Activity (Rattus norvegicus [2]) [ms],Activity (Rattus norvegicus [3]; Heart),Activity (Rattus norvegicus [4]),Activity (Rattus norvegicus [5]) [ms],Activity (Rattus norvegicus [6]),Activity (Rattus norvegicus [7]),Activity (Rattus norvegicus [8]) [ms],Activity (Rattus norvegicus [10]) [ms],Activity (Rattus norvegicus [11]) [ms],Activity (Rattus norvegicus [14]),Activity (Rattus norvegicus [15]) [min⁻¹],Activity (Rattus norvegicus [16]) [ms],Activity (Rattus norvegicus [18]) [min⁻¹],Activity (Rattus norvegicus [19]) [ms],Activity (Rattus norvegicus [20]),Activity (Rattus norvegicus [21]) [min⁻¹],Activity (Rattus norvegicus [22]) [ms],Activity (Rattus norvegicus [23]) [ms],other results
COc1ccccc1N1CCN(CCCN2C(=O)N(C)C(=O)C2(c2ccccc2)c2ccccc2)CC1.Cl,0.4129,6.38,–,–,–,–,–,–,–,–,–,–,–,–,–,–,–,–,–,–,–
CCOc1ccccc1N1CCN(CCCN2C(=O)N(C(C)C(=O)OC)C(=O)C2(c2ccccc2)c2ccccc2)CC1.Cl (stereo not given),0.4012,6.4,–,–,–,–,–,–,–,–,–,–,–,–,–,–,–,–,–,–,–
CCOc1ccccc1N1CCN(CC(O)CN2C(=O)N(C)C(=O)C2(c2ccccc2)c2ccccc2)CC1.Cl (racemic),–,–,118,inactive,Toxic,17,Toxic,inactive,16,75,18,Toxic,241,79,246,79,Toxic,242,109,114,Activity (Rattus norvegicus [9]): Active; Activity (Rattus norvegicus [12]; Heart): inactive; Activity (Rattus norvegicus [13]): Active; ED50 (Rattus norvegicus [17]): 0.33 mg/kg
COC(=O)CN1C(=O)N(CC(O)CN2CCN(c3ccccc3OC)CC2)C(c2ccccc2)(c2ccccc2)C1=O.Cl (racemic),–,–,74,inactive,Non-toxic,17,Non-toxic,inactive,18,64,20,Toxic,262,63,268,63,Toxic,261,98,76,Activity (Rattus norvegicus [9]): Active; Activity (Rattus norvegicus [12]; Heart): inactive; Activity (Rattus norvegicus [13]): Active; ED50 (Rattus norvegicus [17]): 0.69 mg/kg
CN1C(=O)N(CC(O)CN2CCN(c3ccccc3Cl)CC2)C(c2ccccc2)(c2ccccc2)C1=O.Cl (racemic),0.483,6.32,72,–,–,16,–,–,16,60,17,–,278,60,279,60,–,303,83,76,Activity (Rattus norvegicus [3]): >50%; Activity (Rattus norvegicus [12]): >50%
C=CC(C(=O)OC)N1C(=O)N(CC(O)CN2CCN(c3ccccc3OC)CC2)C(c2ccccc2)(c2ccccc2)C1=O.Cl (racemic),–,–,71,inactive,–,25,–,inactive,23,56,25,–,294,56,261,57,–,291,82,78,Activity (Rattus norvegicus [12]; Heart): inactive
CN1C(=O)N(CC(O)CN2CCN(c3ccccc3)CC2)C(c2ccccc2)(c2ccccc2)C1=O.Cl (racemic),0.5423,6.27,74,–,Non-toxic,18,Non-toxic,–,20,66,23,Toxic,260,59,270,59,Toxic,263,109,79,–
COC(=O)CN1C(=O)N(CC(O)CN2CCN(c3ccccc3F)CC2)C(c2ccccc2)(c2ccccc2)C1=O.Cl (racemic),3.3,5.48,71,–,Non-toxic,15,Non-toxic,–,17,66,17,Toxic,256,58,284,61,Toxic,281,86,82,–
